Measured values from different studies.
Read-out: cell growth or viability

COc1cc(C2C3=C(COC3=O)N(CCO)c3cc4c(cc32)CCC4)cc(OC)c1OC (centres unmarked)
IC50 (MCF-12A; ATP luminescence; 48 h): 5.5 µM

Cc1nc(Nc2ncc(C(=O)Nc3c(C)cccc3Cl)s2)cc(N2CC[C@H](O)C2)n1
inhibition (JeKo-1; ATP luminescence; 10 µM; 72 h): 37%

C[C@H]1CNCCCN1c1nccc(-c2noc([C@@]3(C)CCCc4sc(N)c(C#N)c43)n2)n1
EC50 (NCI-H727; 5 days): > 1 µM

COc1ccc(-c2oc3ccc(O)c(CN4CCCCC4)c3c2C(=O)NCc2cn(Cc3ccccc3)nn2)cc1
IC50 (J774.A1; resazurin; 18 h): 8 µM

O=c1cc(OCc2cc(-c3ccccc3)no2)c2ccccc2o1
IC50 (DND41; MTS; 72 h): > 100 µM

CCOC(=O)c1c(-c2ccc(OC)cc2)oc2ccc(OCc3cn(Cc4ccccc4)nn3)c(CN3CCCCC3)c12
IC50 (J774.A1; resazurin; 18 h): 37.9 µM

C[C@H]1CNCCN1c1nccc(-c2onc3c2CCC[C@@]32CCCc3sc(N)c(C#N)c32)n1
EC50 (NCI-H727; 5 days): 0.406 µM

Clc1ccc(-c2cc(CNc3cccc4cccnc34)on2)c(Cl)c1
IC50 (DND41; MTS; 72 h): 53.9 µM

COc1cccc2c1C(=O)c1c(O)c3c(c(O)c1C2=O)C[C@@](O)(C(=O)CO)C[C@@H]3O[C@H]1C[C@H](N)[C@H](O)[C@H](C)O1
IC50 (SU-DHL10; ATP luminescence; 72 h): 0.32 µM

C[C@H]1CN(C)CCN1c1nccc(-c2noc3c2CCC[C@@]32CCCc3sc(N)c(C#N)c32)n1
EC50 (NCI-H727; 5 days): 0.304 µM

N/C(=N\O)c1ccc(-c2cc(CNc3cccc4cccnc34)on2)cc1
IC50 (DND41; MTS; 72 h): 2.3 µM

C[C@H](Oc1nccc(-c2noc3c2CCC[C@@]32CCCc3sc(N)c(C#N)c32)n1)[C@@H]1CCCN1C
EC50 (NCI-H727; 5 days): 0.109 µM

O=c1cc(OCc2cc(-c3ccc(C(F)(F)F)cc3)no2)c2ccccc2o1
IC50 (DND41; MTS; 72 h): > 100 µM

CCOc1ccc(-c2cc(C(=O)O)c(-c3ccc(Cl)cc3)o2)cc1
EC50 (WM 266-4; MTT; 48 h): 87 µM
